Assay results from ChEMBL document CHEMBL1125789, “Synthesis and selective class III antiarrhythmic activity of novel N-heteroaralkyl-substituted 1-(aryloxy)-2-propanolamine and related propylamine derivatives” (J Med Chem, 1991).

Legend:
[1] = species on record: Canis familiaris; assay: repolarization to reach -60mV, in canine Purkinje Fibers at a concentration of 0.03 uM at 1000 ms (simulating normal heart rate); format: functional, Canis lupus familiaris, Purkinje fiber
Outline: (§1)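 Purkinje fiber bundles were stimulated with square-wave current pulses of 2.0 ms at twice threshold and equilibrated for at least 1 h, or until action potential parameters were steady. Each concentration was superfused for 45-60 min to reach steady state. Action potentials were recorded at four to six sites per fiber, under control and after drug.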

[2] = species on record: Canis familiaris; assay: Repolarization to reach -60mV, in canine Purkinje Fibers at a concentration of 0.10 uM at 300 ms (simulating tachycardia); format: functional, Canis lupus familiaris, Purkinje fiber
Outline: (§2)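 Isolated canine Purkinje fiber bundles were driven by square-wave pulses 2.0 ms long at 2× threshold and equilibrated ≥1 h to steady state. Each concentration was superfused 45–60 min before recording, and action potentials were sampled at 4–6 sites per fiber in control and after drug, giving Vmax and APD to −60 mV.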

[3] = system: Canis familiaris; assay: Ventricular conduction time by the compound in open chest anesthetized dog, after iv administration at a dose of 0.05 mg/kg.; format: functional, Canis lupus familiaris, Heart
Outline: (§3)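 Mongrel dogs were anesthetized with sodium pentobarbital (30 mg/kg iv, then 5 mg/kg per h), the chest opened, and the heart paced at BCL 300 ms. Compound was given iv or intraduodenally. Ventricular conduction time was taken as the interval between electrograms at the proximal and distal sites of the recording electrode array. 2-5 dogs per dose.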

[4] = species on record: Canis familiaris; assay: repolarization to reach -60mV, in canine Purkinje Fibers at a concentration of 0.01 uM at 1000 ms (simulating normal heart rate); format: functional, Canis lupus familiaris, Purkinje fiber; outline: as §1
[5] = system: Canis familiaris; assay: Heart beat by the compound in open chest anesthetized dog, after iv administration at a dose of 0.25 mg/kg.; format: functional, Canis lupus familiaris
Outline: (§4)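 Hemodynamics (heart rate, mean arterial pressure) recorded in pentobarbital-anesthetized (30 mg/kg iv, 5 mg/kg per h maintenance) open-chest mongrel dogs during the refractoriness study at BCL 300 ms. Readings were taken before and after iv or intraduodenal compound and expressed as change from control.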

[6] = species on record: Canis familiaris; assay: Maximum rate of rise of the upstroke of transmembrane potential, in canine Purkinje Fibers at a concentration of 0.01 uM at 300 ms (simulating tachycardia); format: functional; conditions: Canis lupus familiaris, Purkinje fiber; outline: as §2
[7] = species on record: Canis familiaris; assay: Maximum rate of rise of the upstroke of transmembrane potential, in canine Purkinje Fibers at a concentration of 0.03 uM at 300 ms (simulating tachycardia); format: functional; conditions: Canis lupus familiaris, Purkinje fiber; outline: as §2
[8] = system: Canis familiaris; assay: Mean arterial pressure by the compound in open chest anesthetized dog, after iv administration at a dose of 0.05 mg/kg.; format: functional, Canis lupus familiaris, Artery; outline: as §4
[9] = system: Canis familiaris; assay: Mean arterial pressure by the compound in open chest anesthetized dog, after iv administration at a dose of 0.25 mg/kg.; format: functional, Canis lupus familiaris, Artery; outline: as §4
[10] = system: Canis familiaris; assay: Ventricular effective refractory period by the compound in open chest anesthetized dog, after iv administration at a dose of 0.05 mg/kg.; format: functional, Canis lupus familiaris, Heart
[11] = system: Canis familiaris; assay: Atrial effective refractory period by the compound in open chest anesthetized dog, after iv administration at a dose of 0.05 mg/kg.; format: functional, Canis lupus familiaris, Cardiac atrium
Outline: (§5)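 Open-chest mongrel dogs under sodium pentobarbital anesthesia (30 mg/kg iv plus 5 mg/kg per h), paced at basic cycle length 300 ms. Atrial effective refractory period was determined by electrical stimulation before and after iv or intraduodenal compound and reported as change from control.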

[12] = species on record: Canis familiaris; assay: Repolarization to reach -60mV, in canine Purkinje Fibers at a concentration of 0.01 uM at 300 ms (simulating tachycardia); format: functional, Canis lupus familiaris, Purkinje fiber; outline: as §2
[13] = system: Canis familiaris; assay: Ventricular effective refractory period by the compound in open chest anesthetized dog, after iv administration at a dose of 0.25 mg/kg.; format: functional, Canis lupus familiaris, Heart
[14] = species on record: Canis familiaris; assay: Maximum rate of rise of the upstroke of transmembrane potential, in canine Purkinje Fibers at a concentration of 0.03 uM at 1000 ms (simulating normal heart rate); format: functional; conditions: Canis lupus familiaris, Purkinje fiber; outline: as §2
[15] = system: Canis familiaris; assay: Ventricular conduction time by the compound in open chest anesthetized dog, after iv administration at a dose of 0.25 mg/kg.; format: functional, Canis lupus familiaris, Heart; outline: as §3
[16] = species on record: Canis familiaris; assay: Maximum rate of rise of the upstroke of transmembrane potential, in canine Purkinje Fibers at a concentration of 0.10 uM at 300 ms (simulating tachycardia); format: functional; conditions: Canis lupus familiaris, Purkinje fiber; outline: as §2
[17] = species on record: Canis familiaris; assay: repolarization to reach -60mV, in canine Purkinje Fibers at a concentration of 0.10 uM at 1000 ms (simulating normal heart rate); format: functional, Canis lupus familiaris, Purkinje fiber; outline: as §1
[18] = system: Canis familiaris; assay: Atrial conduction time by the compound in open chest anesthetized dog, after iv administration at a dose of 0.05 mg/kg.; format: functional, Canis lupus familiaris, Cardiac atrium
Outline: (§6)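 Mongrel dogs anesthetized with sodium pentobarbital (30 mg/kg iv, then 5 mg/kg per h), chest opened, paced at BCL 300 ms. Atrial conduction time was taken as the interval between electrograms recorded at the proximal and distal sites of the atrial recording electrode array, before and after iv or intraduodenal dosing. Values are changes from control.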

[19] = system: Canis familiaris; assay: Heart beat by the compound in open chest anesthetized dog, after iv administration at a dose of 0.05 mg/kg.; format: functional, Canis lupus familiaris; outline: as §4
[20] = system: Canis familiaris; assay: Atrial conduction time by the compound in open chest anesthetized dog, after iv administration at a dose of 0.25 mg/kg.; format: functional, Canis lupus familiaris, Cardiac atrium; outline: as §6
[21] = species on record: Canis familiaris; assay: Repolarization to reach -60mV, in canine Purkinje Fibers at a concentration of 0.03 uM at 300 ms (simulating tachycardia); format: functional, Canis lupus familiaris, Purkinje fiber; outline: as §2
[22] = system: Canis familiaris; assay: Atrial effective refractory period by the compound in open chest anesthetized dog, after iv administration at a dose of 0.25 mg/kg.; format: functional, Canis lupus familiaris, Cardiac atrium; outline: as §5
[23] = species on record: Canis familiaris; assay: Maximum rate of rise of the upstroke of transmembrane potential, in canine Purkinje Fibers at a concentration of 0.10 uM at 1000 ms (simulating normal heart rate); format: functional; conditions: Canis lupus familiaris, Purkinje fiber; outline: as §2
[24] = species on record: Canis familiaris; assay: Maximum rate of rise of the upstroke of transmembrane potential, in canine Purkinje Fibers at a concentration of 0.01 uM at 1000 ms (simulating normal heart rate); format: functional; conditions: Canis lupus familiaris, Purkinje fiber; outline: as §2
[25] = system: Canis familiaris; assay: Heart beat by the compound in open chest anesthetized dog, after iv administration at a dose of 0.50 mg/kg.; format: functional, Canis lupus familiaris; conditions: dose 0.5 mg/kg; outline: as §4
[26] = system: Canis familiaris; assay: Mean arterial pressure by the compound in open chest anesthetized dog, after iv administration at a dose of 0.50 mg/kg.; format: functional, Canis lupus familiaris, Artery; conditions: dose 0.5 mg/kg; outline: as §4
[27] = system: Canis familiaris; assay: Ventricular effective refractory period by the compound in open chest anesthetized dog, after iv administration at a dose of 0.50 mg/kg.; format: functional, Canis lupus familiaris, Heart; conditions: dose 0.5 mg/kg
[28] = system: Canis familiaris; assay: Atrial effective refractory period by the compound in open chest anesthetized dog, after iv administration at a dose of 0.50 mg/kg.; format: functional, Canis lupus familiaris, Cardiac atrium; conditions: dose 0.5 mg/kg; outline: as §5
[29] = system: Canis familiaris; assay: Ventricular conduction time by the compound in open chest anesthetized dog, after iv administration at a dose of 0.50 mg/kg.; format: functional, Canis lupus familiaris, Heart; conditions: dose 0.5 mg/kg; outline: as §3
[30] = system: Canis familiaris; assay: Atrial conduction time by the compound in open chest anesthetized dog, after iv administration at a dose of 0.50 mg/kg.; format: functional, Canis lupus familiaris, Cardiac atrium; conditions: dose 0.5 mg/kg; outline: as §6

Compound | APD [1] | APD [2] | VCT [3] | APD [4] | HR [5] | Vmax [6] | Vmax [7] | MBP [8] | MBP [9] | VERP [10] | AERP [11] | APD [12] | VERP [13] | Vmax [14] | VCT [15] | APD [17] | ACT [18] | HR [19] | ACT [20] | AERP [22] | also measured
CN(CCCOc1ccc(NS(C)(=O)=O)cc1)Cc1ccc2cc(NS(C)(=O)=O)ccc2n1 | 56% | 22% | -1 | 36% | -26 | -1 | -9 | 4 | 4 | 26 | 53 | 15% | 36 | -8 | -3 | 73% | -5 | -16 | -4 | 70 | Vmax [16]: -14; APD [21]: 17%; Vmax [23]: -12; Vmax [24]: -1
Cc1cccc(CCN2CCC(C(=O)c3ccc(NS(C)(=O)=O)cc3)CC2)n1 | 53% | 24% | -3 | 27% | -25 | – | – | 2 | -11 | 18 | 28 | 11% | 23 | – | -2 | 54% | 1 | -10 | 1 | 38 | HR [25]: -29; MBP [26]: -15; VERP [27]: 24; AERP [28]: 44; VCT [29]: -3; ACT [30]: 1
CN(CCOc1ccc(NS(C)(=O)=O)cc1)CCc1ccc(NS(C)(=O)=O)cc1 [DOFETILIDE] | 67% | 29% | -4 | 37% | -21 | 4 | 7 | 1 | 1 | 23 | 46 | 22% | 25 | 2 | -5 | 85% | -4 | -14 | -6 | 60 | HR [25]: -24; MBP [26]: -2; VERP [27]: 27; AERP [28]: 65; VCT [29]: -4; Vmax [16]: 5; Vmax [23]: 5; ACT [30]: -9; Vmax [24]: 4
